According to ChEMBL document CHEMBL4138242, “Synthesis and antibacterial evaluation of novel cationic chalcone derivatives possessing broad spectrum antibacterial activity” (Eur J Med Chem, 2018):
Calls of active or inactive are those of the source. The rule behind the calls is not given here.

Experiments:
Staphylococcus aureus [1] = assay: Bactericidal activity against Staphylococcus aureus ATCC 29213 preincubated with 50% sheep plasma at 512 ug/ml for 3 to 6 hrs followed by compound serial dilution and subsequent bacterial inoculation measured after 20 to 24 hrs; assay type: functional; conditions: read-out: MBC99.9
Procedure, shortened: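 Compound at 512 µg/mL in 50% water/50% sheep plasma, preincubated at 37 °C for 0, 3 or 6 h. Then serially diluted (256-4 µg/mL) and combined 50:150 µL with S. aureus at 10⁵ CFU/mL, 37 °C for 20-24 h. MBC determined by plating; three parallel samples.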

Escherichia coli [2] = assay: Antibacterial activity against Escherichia coli ATCC 25922 after 16 to 20 hrs by broth microdilution method; assay type: functional
Procedure, shortened: (§1)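 Broth microdilution per CLSI. Bacteria grown 4-6 h (about 10⁸ CFU/mL), then diluted to about 10⁶ CFU/mL. Medium: Mueller-Hinton broth, except Luria-Bertani broth for E. coli. Compounds in sterile water, twofold series 256-0.5 µg/mL, mixed 1:1 with inoculum, 37 °C for 16-20 h. MIC is the lowest concentration without visible growth. Duplicate wells; experiment repeated at least twice.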

Salmonella enterica = assay: Antibacterial activity against Salmonella enterica ATCC 13076 after 16 to 20 hrs by broth microdilution method; assay type: functional; procedure, shortened: as §1
[3] = Hemolytic activity in sheep RBC after 1 hr; assay type: ADME, cell-based, Ovis aries, Erythrocyte; conditions: sheep red blood cells (erythrocytes)
Procedure, shortened: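 Sheep red blood cells (150 µL suspension) mixed with 50 µL of compound dilutions (5120-10 µg/mL), 1 h at 37 °C, then centrifuged. Supernatant read at 540 nm. Percent hemolysis calculated relative to RBC-only control (0%) and 0.1% Triton X-100 (100%).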

Staphylococcus aureus [4] = assay: Antibacterial activity against methicillin-resistant Staphylococcus aureus clinical isolate 1105183 cono7 after 16 to 20 hrs by broth microdilution method; assay type: functional
Procedure, shortened: (§2)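 CLSI broth microdilution in Mueller-Hinton broth. A 4-6 h culture was diluted to about 10⁶ CFU/mL and mixed 1:1 with compound dilutions prepared at 256 to 0.5 µg/mL from aqueous stocks. Plates were incubated at 37 °C for 16-20 h and read visually for MIC. Each concentration was run in duplicate, and the experiment was repeated at least twice. Vancomycin and meropenem were comparators.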

Staphylococcus aureus [5] = assay: Antibacterial activity against methicillin-resistant Staphylococcus aureus clinical isolate 1104060 after 16 to 20 hrs by broth microdilution method; assay type: functional; procedure, shortened: as §2
Staphylococcus aureus [6] = assay: Antibacterial activity against methicillin-resistant Staphylococcus aureus clinical isolate 1207007 after 16 to 20 hrs by broth microdilution method; assay type: functional; procedure, shortened: as §2
Staphylococcus aureus [7] = assay: Antibacterial activity against methicillin-resistant Staphylococcus aureus clinical isolate 1-may after 16 to 20 hrs by broth microdilution method; assay type: functional; procedure, shortened: as §2
Staphylococcus aureus [8] = assay: Antibacterial activity against methicillin-resistant Staphylococcus aureus clinical isolate 0906202 after 16 to 20 hrs by broth microdilution method; assay type: functional; procedure, shortened: as §2
Staphylococcus aureus [9] = assay: Antibacterial activity against methicillin-resistant Staphylococcus aureus clinical isolate 1208143 after 16 to 20 hrs by broth microdilution method; assay type: functional; procedure, shortened: as §2
Klebsiella pneumoniae [10] = assay: Antibacterial activity against drug-resistant carbapenemase producing Klebsiella pneumoniae clinical isolate KP-14-3 after 16 to 20 hrs by broth microdilution method; assay type: functional; procedure, shortened: as §2
Klebsiella pneumoniae [11] = assay: Antibacterial activity against drug-resistant carbapenemase producing Klebsiella pneumoniae clinical isolate KP-14-1 after 16 to 20 hrs by broth microdilution method; assay type: functional; procedure, shortened: as §2
Klebsiella pneumoniae [12] = assay: Antibacterial activity against drug-resistant carbapenemase producing Klebsiella pneumoniae clinical isolate KP-14-4 after 16 to 20 hrs by broth microdilution method; assay type: functional; procedure, shortened: as §2
Klebsiella pneumoniae [13] = assay: Antibacterial activity against drug-resistant carbapenemase producing Klebsiella pneumoniae clinical isolate KP-14-2 after 16 to 20 hrs by broth microdilution method; assay type: functional; procedure, shortened: as §2
Klebsiella pneumoniae [14] = assay: Antibacterial activity against drug-resistant carbapenemase producing Klebsiella pneumoniae clinical isolate EC-13-23 after 16 to 20 hrs by broth microdilution method; assay type: functional; procedure, shortened: as §2
Klebsiella pneumoniae [15] = assay: Antibacterial activity against drug-resistant carbapenemase producing Klebsiella pneumoniae clinical isolate KP-13-55 after 16 to 20 hrs by broth microdilution method; assay type: functional; procedure, shortened: as §2
Klebsiella pneumoniae [16] = assay: Antibacterial activity against drug-resistant carbapenemase producing Klebsiella pneumoniae clinical isolate KP-14-45 after 16 to 20 hrs by broth microdilution method; assay type: functional; procedure, shortened: as §2
Klebsiella pneumoniae [17] = assay: Antibacterial activity against drug-resistant carbapenemase producing Klebsiella pneumoniae clinical isolate KP-14-18 after 16 to 20 hrs by broth microdilution method; assay type: functional; procedure, shortened: as §2
Escherichia coli [18] = assay: Antibacterial activity against drug-resistant NDM1 producing Escherichia coli clinical isolate EC-13-49 after 16 to 20 hrs by broth microdilution method; assay type: functional; procedure, shortened: as §2
Escherichia coli [19] = assay: Antibacterial activity against drug-resistant NDM1 producing Escherichia coli clinical isolate KP-13-58 after 16 to 20 hrs by broth microdilution method; assay type: functional; procedure, shortened: as §2
Escherichia coli [20] = assay: Antibacterial activity against drug-resistant NDM1 producing Escherichia coli clinical isolate CF-13-61 after 16 to 20 hrs by broth microdilution method; assay type: functional; procedure, shortened: as §2
Staphylococcus aureus [21] = assay: Disruption of 24 hrs cultured Staphylococcus aureus ATCC 29213 biofilm assessed as cell viability in biofilm at 4 ug/ml after 24 hrs by crystal violet staining-based assay (reference value: 15.96 log10CFU/ml); assay type: functional
Staphylococcus aureus [22] = assay: Disruption of 24 hrs cultured Staphylococcus aureus ATCC 29213 biofilm assessed as cell viability in biofilm at 16 ug/ml after 24 hrs by crystal violet staining-based assay (reference value: 15.96 log10CFU/ml); assay type: functional
Staphylococcus aureus [23] = assay: Disruption of 24 hrs cultured Staphylococcus aureus ATCC 29213 biofilm assessed as decrease in cell viability in biofilm after 24 hrs by crystal violet staining-based assay; assay type: functional, organism-based
Staphylococcus aureus [24] = assay: Bactericidal activity against methicillin-resistant Staphylococcus aureus in presence of 50% sheep blood after 20 to 24 hrs; assay type: functional; conditions: read-out: MBC99.9
Procedure, shortened: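 MRSA at 10⁵ CFU/mL in 50% MHB plus 50% sheep serum, plasma or defibrinated blood; serum and plasma were obtained by centrifugation at 3,500 rpm for 10 min. Aqueous dilutions prepared at 512-4 µg/mL were added 1:3 to the suspension and incubated for 20-24 h at 37 °C. Well contents (20 µL) were plated on MHA for 20-24 h, and MBC was the concentration giving no colonies.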

Staphylococcus aureus [25] = assay: Induction of cytoplasmic membrane depolarization in Staphylococcus aureus ATCC 29213 at 10 to 20 ug/ml measured every 2 mins for 12 mins by DiSC35 dye-based fluorescence assay; assay type: functional, organism-based
Procedure, shortened: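 Mid-log cells (~10⁸ CFU/mL) were suspended in PBS (S. aureus) or HEPES/glucose/KCl with EDTA (E. coli). They were preloaded with DiSC3(5) for 30 min (S. aureus) or 40 min (E. coli), and baseline fluorescence was read for 8 min. Compound was added to 20 µg/mL final, and fluorescence (ex 622/em 670 nm) was read every 2 min for 12 min. Water served as control.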

Escherichia coli [26] = assay: Induction of inner membrane permeabilization in Escherichia coli ATCC 25922 at 10 to 20 ug/ml measured every 2 mins for 12 mins by propidium iodide staining-based fluorescence assay; assay type: functional, organism-based
Procedure, shortened: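 Mid-log cells (~10⁸ CFU/mL) were suspended in PBS (S. aureus) or HEPES/glucose/KCl (E. coli). They were preincubated with propidium iodide for 30 min (S. aureus) or 40 min (E. coli), and baseline fluorescence was read for 8 min. Compound was added to 20 µg/mL final, and fluorescence (ex 535/em 617 nm) was read every 2 min for 12 min.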

## CCCCCCCC[N+](C)(C)CC(=O)Nc1ccc(C(=O)/C=C/c2ccccc2F)cc1.[Cl-]
Staphylococcus aureus [1]
  MBC: 16 µg/mL
Escherichia coli [2]
  MIC: 2 µg/mL
Salmonella enterica
  MIC: 4 µg/mL
[3]
  HC50 at 1 h: 137 µg/mL
Staphylococcus aureus [4]
  MIC: 1 µg/mL
Staphylococcus aureus [5]
  MIC: 8 µg/mL
Staphylococcus aureus [6]
  MIC: 0.25 µg/mL
Staphylococcus aureus [7]
  MIC: 1 µg/mL
Staphylococcus aureus [8]
  MIC: 4 µg/mL
Staphylococcus aureus [9]
  MIC: 1 µg/mL
Klebsiella pneumoniae [10]
  MIC: 8 µg/mL
Klebsiella pneumoniae [11]
  MIC: 8 µg/mL
Klebsiella pneumoniae [12]
  MIC: 4 µg/mL
Klebsiella pneumoniae [13]
  MIC: 16 µg/mL
Klebsiella pneumoniae [14]
  MIC: 4 µg/mL
Klebsiella pneumoniae [15]
  MIC: 16 µg/mL
Klebsiella pneumoniae [16]
  MIC: 8 µg/mL
Klebsiella pneumoniae [17]
  MIC: 16 µg/mL
Escherichia coli [18]
  MIC: 4 µg/mL
Escherichia coli [19]
  MIC: 1 µg/mL
Escherichia coli [20]
  MIC: 4 µg/mL
Staphylococcus aureus [21]
  Activity: 12.93 log10CFU/ml
Staphylococcus aureus [22]
  Activity: 10.95 log10CFU/ml
Staphylococcus aureus [23]
  Activity: Dose-dependent effect
Staphylococcus aureus [24]
  MBC: 128 µg/mL
Staphylococcus aureus [25]
  Activity: Active
Escherichia coli [26]
  Activity: Active
